# Test results taken from ChEMBL document CHEMBL3232870, “Discovery of 3-(4-methanesulfonylphenoxy)-N-[1-(2-methoxy-ethoxymethyl)-1H-pyrazol-3-yl]-5-(3-methylpyridin-2-yl)-benzamide as a novel glucokinase activator (GKA) for the treatment of type 2 diabetes mellitus” (Bioorg Med Chem, 2014).
# Experiments:
# [1] = Clearance in Sprague-Dawley rat at 3 mg/kg, iv and 10 mg/kg, po; assay type: ADME, organism-based; conditions: in vivo
# Outline: (§1)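 Male ICR mice and 7-week-old SD rats received a 3 mg/kg intravenous bolus or a 10 mg/kg oral gavage dose. Plasma was deproteinized with acetonitrile (2 volumes) and compound measured by HPLC. Parameters came from noncompartmental analysis.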
# [2] = Elimination half life in Sprague-Dawley rat at 3 mg/kg, iv and 10 mg/kg, po; assay type: ADME, organism-based; conditions: in vivo, read-out: beta t1/2 (converted); outline: as §1
# [3] = Tmax in male Sprague-Dawley rat at 1000 mg/kg, po measured on day 1; assay type: ADME, organism-based; design: dose 1000 mg/kg, route oral; conditions: in vivo
# Outline: (§2)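 Sprague–Dawley rats of both sexes, 5 weeks old at arrival, received daily oral gavage at 0, 250, 500 or 1000 mg/kg/day for 14 days. Vehicle was 0.5% methylcellulose at 10 mL/kg. Toxicokinetics were taken on Day 1 and Day 14. Necropsy was by Day 15. Testis was fixed in modified Davidson's fixative, paraffin-sectioned and H&E-stained, with histopathology on control and high-dose groups only.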
# [4] = Cmax in male Sprague-Dawley rat at 500 mg/kg, po measured on day 14; assay type: ADME, organism-based; design: dose 500 mg/kg, route oral; conditions: in vivo
# Outline: (§3)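 Sprague–Dawley rats, 5 weeks old at arrival, both sexes. Given the compound by oral gavage once daily for 14 days at 0, 250, 500 or 1000 mg/kg/day, with 0.5% methylcellulose as vehicle. Toxicokinetic parameters were determined on Day 1 and Day 14.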
# [5] = Tmax in female Sprague-Dawley rat at 500 mg/kg, po measured on day 1; assay type: ADME, organism-based; design: dose 500 mg/kg, route oral; conditions: in vivo; outline: as §2
# Salmonella typhimurium [6] = assay: Cytotoxicity in Salmonella typhimurium TA100 at 1.5 to 5000 ug/plate in absence of S9 fraction; assay type: organism-based; conditions: salmonella enterica subsp. enterica serovar typhimurium
# Outline: (§4)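 Ames reverse mutation test by direct plate incorporation in S. typhimurium TA98 and TA100, with or without Aroclor 1254-induced rat liver S9 mix. Compound in DMSO at 1.5–5000 µg/plate, plated in top agar, incubated 37 °C for about 50 h, then revertant colonies counted. Plates were checked for precipitation and cytotoxicity. A positive was a reproducible, dose-related increase in revertants of more than 2-fold.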
# [7] = Mean residence time in Sprague-Dawley rat at 3 mg/kg, iv and 10 mg/kg, po; assay type: ADME, organism-based; conditions: in vivo
# Outline: (§5)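 Male ICR mice and 7-week-old SD rats received a 3 mg/kg iv bolus or a 10 mg/kg oral gavage dose. Plasma was precipitated with 2 volumes of acetonitrile and analysed by HPLC. Parameters came from noncompartmental analysis.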
# [8] = AUC (0 to t) in male Sprague-Dawley rat at 250 mg/kg, po measured on day 14; assay type: ADME, organism-based; design: dose 250 mg/kg, route oral; conditions: plasma; outline: as §3
# [9] = Cmax in female Sprague-Dawley rat at 500 mg/kg, po measured on day 14; assay type: ADME, organism-based; design: dose 500 mg/kg, route oral; conditions: in vivo; outline: as §3
# Cytochrome P450 2B6 = molecular target: T1, Cytochrome P450 2B6 (Homo sapiens, UniProt P20813); assay: Inhibition of CYP2B6 in human liver microsomes; assay type: ADME
# T1 sequence (P20813 whole entry): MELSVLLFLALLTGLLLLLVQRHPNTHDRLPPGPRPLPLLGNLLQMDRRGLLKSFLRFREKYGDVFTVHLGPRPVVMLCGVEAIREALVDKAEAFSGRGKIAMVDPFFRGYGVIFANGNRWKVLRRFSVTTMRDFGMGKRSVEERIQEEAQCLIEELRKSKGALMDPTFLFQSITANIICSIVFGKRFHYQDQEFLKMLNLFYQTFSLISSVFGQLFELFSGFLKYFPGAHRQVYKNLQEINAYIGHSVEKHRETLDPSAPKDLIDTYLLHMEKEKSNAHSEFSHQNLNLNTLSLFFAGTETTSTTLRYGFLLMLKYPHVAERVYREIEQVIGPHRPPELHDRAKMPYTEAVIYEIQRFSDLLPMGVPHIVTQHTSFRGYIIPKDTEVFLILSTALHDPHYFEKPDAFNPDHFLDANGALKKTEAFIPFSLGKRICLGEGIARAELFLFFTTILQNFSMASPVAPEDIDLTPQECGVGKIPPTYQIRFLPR
# Outline: (§6)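 Pooled human liver microsomes at 0.25 mg/mL, each with a CYP-selective substrate and test compound up to 25 µM, preincubated at 37 °C. It is stopped on ice with ice-cold acetonitrile and centrifuged, and the supernatant is analysed by LC–MS/MS.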
# [10] = Cmax in male Sprague-Dawley rat at 1000 mg/kg, po measured on day 14; assay type: ADME, organism-based; design: dose 1000 mg/kg, route oral; conditions: in vivo; outline: as §3
# Salmonella typhimurium [11] = assay: Cytotoxicity in Salmonella typhimurium TA100 at 1.5 to 5000 ug/plate in presence of S9 fraction; assay type: organism-based; conditions: salmonella enterica subsp. enterica serovar typhimurium; outline: as §4
# Salmonella typhimurium [12] = assay: Cytotoxicity in Salmonella typhimurium TA98 at 1.5 to 5000 ug/plate in presence of S9 fraction; assay type: organism-based; conditions: salmonella enterica subsp. enterica serovar typhimurium; outline: as §4
# [13] = Tmax in male Sprague-Dawley rat at 250 mg/kg, po measured on day 14; assay type: ADME, organism-based; design: dose 250 mg/kg, route oral; conditions: in vivo; outline: as §2
# [14] = Volume of distribution at steady state in Sprague-Dawley rat at 3 mg/kg, iv and 10 mg/kg, po; assay type: ADME, organism-based; conditions: in vivo, read-out: Vdss; outline: as §5
# [15] = AUC (0 to t) in male Sprague-Dawley rat at 500 mg/kg, po measured on day 14; assay type: ADME, organism-based; design: dose 500 mg/kg, route oral; conditions: plasma; outline: as §3
# Cytochrome P450 3A4 = Cytochrome P450 3A4 (Homo sapiens, UniProt P08684); assay: Induction of CYP3A4 in human liver microsomes up to 25 to 50 uM; assay type: ADME
# [16] = Tmax in ICR mouse at 3 mg/kg, iv and 10 mg/kg, po; assay type: ADME, organism-based; conditions: in vivo; outline: as §5
# Rattus norvegicus = assay: Toxicity in Sprague-Dawley rat assessed as multinucleated giant cells in testis at 250 to 1000 mg/kg, po by hematoxylin and eosin staining-based microscopy; assay type: organism-based; design: dose 250-1000 mg/kg, route oral; conditions: in vivo; outline: as §2
# Cytochrome P450 2D6 = Cytochrome P450 2D6 (Homo sapiens, UniProt P10635); assay: Inhibition of CYP2D6 in human liver microsomes; assay type: ADME; outline: as §6
# [17] = Tmax in female Sprague-Dawley rat at 1000 mg/kg, po measured on day 14; assay type: ADME, organism-based; design: dose 1000 mg/kg, route oral; conditions: in vivo; outline: as §2
# Salmonella typhimurium [18] = assay: Genotoxicity in Salmonella typhimurium TA98 assessed as increase in number of revertants at 1.5 to 5000 ug/plate by Ames test in absence of S9 fraction; assay type: toxicity, organism-based; conditions: salmonella enterica subsp. enterica serovar typhimurium; outline: as §4
# [19] = AUC (0 to t) in male Sprague-Dawley rat at 1000 mg/kg, po measured on day 14; assay type: ADME, organism-based; design: dose 1000 mg/kg, route oral; conditions: plasma; outline: as §3
# [20] = Aqueous solubility of the compound in phosphate buffer at pH 7.4; assay type: physicochemical
# [21] = Cmax in female Sprague-Dawley rat at 1000 mg/kg, po measured on day 14; assay type: ADME, organism-based; design: dose 1000 mg/kg, route oral; conditions: in vivo; outline: as §3
# Mus musculus = assay: Toxicity in fasting C57BL/J6 mouse assessed as glucose lowering effect at 50 mg/kg, po after 30 to 360 mins; assay type: organism-based; design: dose 50 mg/kg, route oral; conditions: in vivo
# Outline: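 Eight-week-old male C57BL/6 mice were fasted 6 h with free access to water, then dosed orally with compound or 0.5% methylcellulose vehicle, with no glucose challenge. Blood glucose was followed up to 360 min, n = 6 per group.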
# Chain of Cytochrome P450 2D6 (P10635 whole entry): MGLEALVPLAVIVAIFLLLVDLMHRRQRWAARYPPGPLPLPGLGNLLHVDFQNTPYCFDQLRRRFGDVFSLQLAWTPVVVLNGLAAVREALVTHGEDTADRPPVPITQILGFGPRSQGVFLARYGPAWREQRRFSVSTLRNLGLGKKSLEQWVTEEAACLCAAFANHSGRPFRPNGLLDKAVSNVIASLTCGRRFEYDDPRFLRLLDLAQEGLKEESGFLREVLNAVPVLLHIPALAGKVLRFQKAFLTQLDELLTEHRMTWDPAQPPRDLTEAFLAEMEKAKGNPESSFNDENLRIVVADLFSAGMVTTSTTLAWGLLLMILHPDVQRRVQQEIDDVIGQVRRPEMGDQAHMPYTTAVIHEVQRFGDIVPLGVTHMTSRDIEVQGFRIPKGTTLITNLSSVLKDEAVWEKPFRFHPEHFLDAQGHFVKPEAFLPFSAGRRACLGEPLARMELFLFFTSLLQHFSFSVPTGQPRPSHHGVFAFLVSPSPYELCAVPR
# Chain of Cytochrome P450 3A4 (P08684 whole entry): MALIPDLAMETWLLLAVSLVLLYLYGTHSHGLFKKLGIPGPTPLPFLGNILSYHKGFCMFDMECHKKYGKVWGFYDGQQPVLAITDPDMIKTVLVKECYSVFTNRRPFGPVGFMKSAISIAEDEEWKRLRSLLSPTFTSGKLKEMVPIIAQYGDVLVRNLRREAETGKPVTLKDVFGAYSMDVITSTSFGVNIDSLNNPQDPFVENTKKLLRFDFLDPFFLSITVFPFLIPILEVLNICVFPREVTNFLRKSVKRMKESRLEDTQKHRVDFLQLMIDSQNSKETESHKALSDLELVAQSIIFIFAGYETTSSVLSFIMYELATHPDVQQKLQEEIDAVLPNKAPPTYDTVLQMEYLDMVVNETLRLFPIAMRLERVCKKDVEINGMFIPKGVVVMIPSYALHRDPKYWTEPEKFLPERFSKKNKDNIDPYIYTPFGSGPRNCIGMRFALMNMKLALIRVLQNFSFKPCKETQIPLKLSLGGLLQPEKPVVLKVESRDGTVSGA
structure (smiles),measurement,setting,value
COCCOCn1ccc(NC(=O)c2cc(Oc3ccc(S(C)(=O)=O)cc3)cc(-c3ncccc3C)c2)n1,clearance,[1],9.83 mL/min/kg
same,half-life,[2],0.3 h
same,Tmax,[3],4 h
same,Cmax,[4],2800 ng/mL
same,Tmax,[5],3.3 h
same,Activity,Salmonella typhimurium [6],Non-toxic
same,MRT,[7],0.37 h
same,AUC(0-t),[8],8180 ng·h/mL
same,Cmax,[9],3920 ng/mL
same,inhibition (INH),Cytochrome P450 2B6,Not Active
same,Cmax,[10],3090 ng/mL
same,Activity,Salmonella typhimurium [11],Non-toxic
same,Activity,Salmonella typhimurium [12],Non-toxic
same,Tmax,[13],3 h
same,Vd,[14],0.21 L/kg
same,AUC(0-t),[15],13600 ng·h/mL
same,Activity,Cytochrome P450 3A4,Not Active
same,Tmax,[16],0.25 h
same,Activity,Rattus norvegicus,Non-toxic
same,inhibition (INH),Cytochrome P450 2D6,Not Active
same,Tmax,[17],2.7 h
same,Activity,Salmonella typhimurium [18],Non-toxic
same,AUC(0-t),[19],25000 ng·h/mL
same,solubility,[20],122 µM
same,Cmax,[21],5210 ng/mL
same,Activity,Mus musculus,Toxic
